{"source": "ChEMBL document CHEMBL3526060", "about": "“Impact of hydrolysis-mediated clearance on the pharmacokinetics of novel anaplastic lymphoma kinase inhibitors” (Drug Metab Dispos, 2013)", "key": {"[1]": {"experiment": "AUC (0 to infinity) in CD-1 mouse at 2 mg/kg, iv administered as single bolus dose by LC-MS/MS analysis", "format": "ADME, organism-based", "parameters": "time infinity, dose 2 mg/kg, route intravenous", "conditions": "plasma", "outline": "(§1)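 Single 2 mg/kg IV bolus via lateral tail vein to male CD-1 mice. Mice euthanized at 0.083–24 h, 3 per time point (27 animals); cardiac-puncture blood into heparin on ice, plasma spun at 4 °C and immediately extracted with acetonitrile/0.1% formic acid plus IS, LC-MS/MS. Noncompartmental CL = Dose/AUC0–inf, t1/2 = 0.693/k, Vss from AUMC/AUC, MRT = Vss/CL.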"}, "Plasma [2]": {"system": "Plasma", "experiment": "Drug metabolism in CD-1 mouse plasma assessed as hydrolysis metabolite formation rate by LC-MS/MS analysis", "format": "ADME, cell-free", "outline": "(§2)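 Mouse plasma depletion kinetics at 37 °C, substrate range 0.0023–5 µM, up to 3 h; samples quenched into acetonitrile/tolbutamide, LC-MS/MS. CLint per concentration from t1/2; apparent Vmax and Km fitted by nonlinear regression to Michaelis-Menten, formation rate simulated from fit; mean of two replicates.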"}, "[3]": {"experiment": "Half life in CD-1 mouse at 2 mg/kg, iv administered as single bolus dose by LC-MS/MS analysis", "format": "ADME, organism-based", "parameters": "dose 2 mg/kg, route intravenous", "conditions": "in vivo", "outline": "as §1"}, "[4]": {"experiment": "Drug metabolism in CD-1 mouse liver microsomes assessed as hydrolysis metabolite formation rate by LC-MS/MS analysis", "format": "ADME", "outline": "(§3)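 Mouse liver microsomes 0.25 mg/mL in 0.1 M phosphate pH 7.4, with or without 1 mM NADPH, substrate 0.0023–5 µM; sampling to 40 min into acetonitrile/IS, LC-MS/MS depletion. Hydrolysis Vmax/Km solved from no-NADPH incubations, then NADPH-dependent constants; metabolite formation rate simulated from fitted constants; duplicates.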"}, "[5]": {"experiment": "Plasma clearance in CD-1 mouse at 2 mg/kg, iv administered as single bolus dose by LC-MS/MS analysis", "format": "ADME, organism-based", "parameters": "dose 2 mg/kg, route intravenous", "outline": "as §1"}, "Plasma [6]": {"system": "Plasma", "experiment": "Drug metabolism in CD-1 mouse plasma assessed as maximum intrinsic clearance for hydrolysis metabolite formation by LC-MS/MS analysis", "format": "ADME, cell-free", "outline": "as §2"}, "[7]": {"experiment": "Volume of distribution at steady state in CD-1 mouse at 2 mg/kg, iv administered as single bolus dose by LC-MS/MS analysis", "format": "ADME, organism-based", "parameters": "dose 2 mg/kg, route intravenous", "conditions": "in vivo, read-out: Vdss", "outline": "as §1"}, "[8]": {"experiment": "Mean residence time in CD-1 mouse at 2 mg/kg, iv administered as single bolus dose by LC-MS/MS analysis", "format": "ADME, organism-based", "parameters": "dose 2 mg/kg, route intravenous", "conditions": "in vivo", "outline": "as §1"}, "[9]": {"experiment": "Ratio of drug level in blood to plasma in CD-1 mouse at 1 uM treated 20 mins after amide hydrolysis inhibitor DFP challenge measured after 1 hr by LC-MS/MS analysis", "format": "ADME", "conditions": "whole blood", "outline": "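Fresh whole blood pre-incubated 20 min with 100 µM DFP, warmed to 37 °C, spiked to 1 µM, incubated 1 h, then plasma separated; reference plasma spiked at 1 µM. Extracted with 6 volumes acetonitrile/IS, LC-MS/MS; ratio = reference plasma peak area / treated plasma peak area.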"}, "[10]": {"experiment": "Fraction unbound in CD-1 mouse liver microsomes after 7 hrs by equilibrium dialysis method", "format": "ADME", "outline": "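Equilibrium dialysis of 0.25 mg/mL mouse liver microsomes in phosphate buffer against PBS, 7 h at 37 °C, 5% CO2, test compound 0.1, 0.5 or 2 µM, triplicate; LC-MS/MS; fraction unbound = buffer/microsome concentration.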"}, "[11]": {"experiment": "Drug metabolism in CD-1 mouse NADPH-fortified liver microsomes assessed as hydrolysis metabolite formation rate by LC-MS/MS analysis", "format": "ADME", "outline": "as §3"}, "[12]": {"experiment": "In vitro half life in CD-1 mouse plasma at 0.83 uM by LC-MS/MS analysis", "format": "ADME, cell-free", "outline": "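Screening stability: compound at 0.83 µM in mouse plasma at 37 °C, up to 3 h; timed aliquots quenched into acetonitrile with tolbutamide IS, centrifuged, LC-MS/MS; half-life from depletion, CLint = (0.693/t1/2)/plasma concentration.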"}, "[13]": {"experiment": "Fraction unbound in CD-1 mouse plasma after 7 hrs by equilibrium dialysis method", "format": "ADME, cell-free", "outline": "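Mouse plasma pre-treated 20 min with 100 µM DFP to block hydrolysis, spiked at 0.1, 0.5 or 2 µM, equilibrium dialysis against PBS for 7 h at 37 °C, 5% CO2, triplicate; matrix-matched samples extracted with acetonitrile/IS, LC-MS/MS; fu = buffer/plasma concentration.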"}}, "data": [{"molecule": "CC(C)NC(=O)[C@H]1CC[C@@H](n2/c(=N/C(=O)c3cc(F)cc(Cl)c3)[nH]c3ccc(CN4CCC(C(C)(C)O)CC4)cc32)CC1", "values": [{"measurement": "AUC(0-inf)", "setting": "[1]", "value": 1.53, "unit": "µM·h"}, {"measurement": "Vmax(app)", "setting": "Plasma [2]", "value": 0.305, "unit": "pmol/min/mL"}, {"measurement": "Km", "setting": "Plasma [2]; read-out: Km(app)", "value": 0.146, "unit": "µM"}, {"measurement": "half-life", "setting": "[3]", "value": 2.08, "unit": "h"}, {"measurement": "Vmax(app)", "setting": "[4]", "value": 2.49, "unit": "pmol/min/mg"}, {"measurement": "Km", "setting": "[4]; read-out: Km(app)", "value": 0.053, "unit": "µM"}, {"measurement": "clearance", "setting": "[5]", "value": 35.7, "unit": "mL/min/kg"}, {"measurement": "CL", "setting": "Plasma [6]", "value": 2.09, "unit": "uL/min.ml"}, {"measurement": "Vd", "setting": "[7]", "value": 5.47, "unit": "L/kg"}, {"measurement": "MRT", "setting": "[8]", "value": 2.56, "unit": "h"}, {"measurement": "blood plasma ratio at 1 h, 1 µM", "setting": "[9]", "value": 0.9}, {"measurement": "fraction unbound at 7 h", "setting": "[10]", "value": 0.22}, {"measurement": "Vmax(app)", "setting": "[11]", "value": 279, "unit": "pmol/min/mg"}, {"measurement": "Km", "setting": "[11]; read-out: Km(app)", "value": 1.9, "unit": "µM"}, {"measurement": "half-life at 0.83 µM", "setting": "[12]", "value": 8.2, "unit": "h"}, {"measurement": "fraction unbound at 7 h", "setting": "[13]", "value": 0.011}]}]}
